# Screens: PubChem, several laboratories
# SENP7 block: inhibitors of human SENP7 protease. Q9BQF6. recombinant SENP7, Z-RLRGG-aminoluciferin luminescence, 40 min. inhibition, % at 5 µM. 330,000 compounds, 1.5% hits. AID 434973;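 active = inhibition above about 50% at the single test dose, limit read from the data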;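 note: plate controls were DMSO with enzyme for no effect and no enzyme buffer wells for full effect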
# SENP8 block-1: inhibitors of human SENP8 protease | inhibition, % at 10 µM | purified SENP8, Z-RLRGG-aminoluciferin cleavage, luminescence | AID 2540 | Q96LD8 | 330,000 compounds, 1.2% hits; in the data active = inhibition above about 50%
# SENP1 inh: blocks the human SENP1 SUMO protease catalytic domain; Q9P0U3; recombinant SENP1 catalytic domain, CyPet-SUMO1-YPet FRET cleavage; inhibition, % at 10 µM; 360,000 compounds, 0.21% hits; AID 624204;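 active = inhibition at least 30% at 10 µM, raw YFP signal under a set limit, fluorescence ratio 0.5 to 1.5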;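 note: 0% = enzyme with DMSO and 100% = no enzyme wells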
#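 Controls: no-enzyme wells low, DMSO-plus-enzyme wells high control. Test system: human recombinant His6-tagged SENP1 catalytic domain enzyme. Reagent: SFCypet-SUMO1-SFYpet FRET protein substrate, 25 nM final. Doses: one dose per compound, 10 µM, 0.5% DMSO. Detection: FRET, CFP and YFP emission. Timing: 50 min reaction at room temperature.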
# SENP6 inh: blocks the human protease SENP6; AID 2599; inhibition, % at 10 µM; Recombinant SENP6 catalytic domain, aminoluciferin luminescence; 330,000 compounds, 1.8% hits;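 active = inhibition above about 50% at the single tested dose, limit read from the data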;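 note: plate controls were DMSO wells with enzyme for no effect and DMSO wells lacking enzyme for full effect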
# HSP90 inh: HSP90 refolding inhibition in rabbit reticulocyte lysate | luciferase refolding luminescence, 3 h | inhibition, % at 5.6 µM | 290,000 compounds, 0.91% hits | AID 1789;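 active = inhibition above the screen-wide mean plus 3 SD, computed separately per campaign, cut at about 16% in these data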;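 note: 0% = DMSO wells and 100% = 60 µM geldanamycin wells; inhibitors lower the luminescence because luciferase stays unfolded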
# SENP8 block-2: blocks human SENP8 cleavage of Nedd8 substrate. 360,000 compounds, 0.64% hits. inhibition, % at 20 µM. Q96LD8. recombinant SENP8, Nedd8 substrate fluorescence; in the data active = inhibition mostly above about 40%, no sharp cut-off; inactive = mostly below about 27%
# HSP90 inh confirm: HSP90 inhibition, confirmation assay; shares compounds with HSP90 inh; rabbit reticulocyte lysate, luciferase refolding luminescence, 3 h; inhibition, % at 5.9 µM; 2,300 compounds, 64% hits; in the data active = inhibition above about 18%;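 note: 0% = vehicle wells and 100% = reference inhibitor wells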
# FLuc counter: firefly luciferase inhibition, HSP90 counter-screen; inhibition, % at 5.9 µM; 2,300 compounds, 48% hits; shares compounds with HSP90 inh; AID 1847; purified native firefly luciferase, luminescence;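 active = inhibition above the mean inhibition of all tested sample wells plus 3 SD, cut at about 10% in these data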;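 note: 0% = DMSO with luciferase and 100% = wells lacking luciferase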
# Target sequence (P08659 whole entry, looked up): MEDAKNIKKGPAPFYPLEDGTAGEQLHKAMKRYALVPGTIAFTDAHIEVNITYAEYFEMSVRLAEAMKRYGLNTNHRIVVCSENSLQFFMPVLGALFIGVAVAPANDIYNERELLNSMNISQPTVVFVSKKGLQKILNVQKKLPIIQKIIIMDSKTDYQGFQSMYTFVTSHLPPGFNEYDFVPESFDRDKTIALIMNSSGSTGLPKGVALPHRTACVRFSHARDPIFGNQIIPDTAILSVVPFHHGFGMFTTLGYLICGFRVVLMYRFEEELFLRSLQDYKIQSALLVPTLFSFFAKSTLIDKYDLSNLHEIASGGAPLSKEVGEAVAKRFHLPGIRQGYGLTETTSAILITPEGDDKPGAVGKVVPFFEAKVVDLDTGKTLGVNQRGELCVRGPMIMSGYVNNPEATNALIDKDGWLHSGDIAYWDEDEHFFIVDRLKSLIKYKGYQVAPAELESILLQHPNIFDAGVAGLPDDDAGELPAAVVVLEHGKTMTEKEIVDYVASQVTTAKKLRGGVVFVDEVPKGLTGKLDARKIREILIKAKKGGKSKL
# SENP8 confirm: confirmation of human SENP8 protease inhibitors. shares compounds with SENP7 block. Recombinant SENP8, Z-RLRGG-aminoluciferin luminescence, 60 min. inhibition, % at 12.5 µM. 6,200 compounds, 40% hits. AID 488912;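 active = mean inhibition across replicates above about 50%, limit read from the data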
# SENP6 conf: human SENP6 inhibition, confirmed. shares compounds with SENP7 block. recombinant SENP6, Z-RLRGG-aminoluciferin luminescence. inhibition, % at 12.5 µM. 6,200 compounds, 58% hits
# SENP7 confirm: confirmation of human SENP7 protease inhibitors. inhibition, % at 12.5 µM. recombinant SENP7, Z-RLRGG-aminoluciferin luminescence, 40 min. shares compounds with SENP7 block. AID 488917. 6,200 compounds, 69% hits
# Casp3 select: inhibits human caspase-3 in SENP selectivity test; shares compounds with SENP7 block; purified caspase-3, Z-DEVD-aminoluciferin luminescence, 60 min; inhibition, % at 12.5 µM; 6,200 compounds, 60% hits;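 active = mean inhibition above about 50%, limit read from the data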;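 note: plate controls were enzyme with DMSO for no effect and wells without caspase-3 for full effect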
# Target sequence (P42574 28-227 limits assumed): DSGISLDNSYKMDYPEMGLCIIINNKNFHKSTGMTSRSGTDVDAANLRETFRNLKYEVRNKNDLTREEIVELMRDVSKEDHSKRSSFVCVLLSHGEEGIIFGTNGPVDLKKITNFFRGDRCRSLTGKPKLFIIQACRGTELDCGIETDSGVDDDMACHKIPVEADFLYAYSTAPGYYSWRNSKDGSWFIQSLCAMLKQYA
# SENP luc ctr: interferes with luciferase luminescence in SENP counter-screen; shares compounds with SENP7 block; Pre-incubated SENP8/Z-RLRGG-aminoluciferin, luciferase luminescence interference; inhibition, % at 12.5 µM; 6,200 compounds, 39% hits; AID 488919;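 active = mean inhibition above about 50% when retested at one dose, limit read from the data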;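 note: plate controls were DMSO wells with completed reaction for no effect and substrate without enzyme for full effect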
# The depositor's hits bear a star; i = inactive; . = not tested or not shown. In the library only some 2.9% were active in any assay of this set; here they are far more common.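 Rule for the calls, unless noted: active = mean inhibition above about 50% in the one-dose retest (limit read from the data); inactive = the rest.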
SMILES,SENP7 block,SENP8 block-1,SENP1 inh,SENP6 inh,HSP90 inh,SENP8 block-2,HSP90 inh confirm,FLuc counter,SENP8 confirm,SENP6 conf,SENP7 confirm,Casp3 select,SENP luc ctr
Cc1cccc(-c2noc(C3CCCCC3)n2)c1,49.8,20.8,1.5,62.9*,64.5*,14.9,5.8,-12.4,10.9,25.8,74.8*,22.5,10.3
Cc1cccc2nc(-c3cccnc3)c(NCCC(C)C)n12,3.5,2.5,-7.6,-10.8,-0.7,-435.1,.,.,.,.,.,.,.
CC(=O)c1sc(NC(=O)c2ccc(Cl)cc2)nc1C,71.9*,36.8,-3.7,-0.4,42.1*,-27.0,24.7*,-16.1,17.1,17.5,6.7,25.3,9.1
Cc1ccc(/C=C/C(=O)Nc2nc3ccccc3[nH]2)cc1,18.2,-12.3,-1.4,4.1,-2.2,-22.5,.,.,.,.,.,.,.
O=C(c1cc([N+](=O)[O-])ccc1N1CCCCC1)N1CCCCC1,5.3,9.1,-1.8,-1.6,0.3,13.5,.,.,.,.,.,.,.
Cc1cc(/C(N)=N/OC(=O)c2ccccc2Cl)no1,88.0*,76.9*,1.0,81.2*,24.8*,22.2,19.2*,48.8*,84.8*,83.6*,97.3*,93.3*,85.5*
CCN(c1ccccc1)c1cc2ccccc2c(=O)[nH]1,86.2*,92.1*,-49.1,87.6*,41.1*,-200.8,9.4,-4.0,19.9,61.1*,43.4,16.6,-3.3
COC(=O)c1ccccc1NC(=O)CSc1nc2ccsc2c(=O)n1Cc1ccc(C(=O)O)cc1,.,.,2.6,.,.,15.6,.,.,.,.,.,.,.
COc1cc(/C=N/Nc2ccccc2)ccc1OC(=O)c1cccs1,.,.,.,.,-2.3,.,.,.,.,.,.,.,.
COc1ccc(N2CCN(C(=O)COC(=O)Cc3cccc(OC)c3)CC2)cc1,1.9,-7.4,3.9,-7.6,.,4.1,.,.,.,.,.,.,.
CN(C)NC(=S)NC1CC2CCC1C2 (stereo not given),4.1,6.3,0.3,-12.4,1.1,12.7,.,.,.,.,.,.,.
COc1ccc(N=CC2=C(O)c3ccccc3C2=O)cc1,99.1*,92.9*,2.9,95.2*,28.9*,45.8*,76.8*,79.7*,4.2,67.2*,28.5,89.0*,18.9
CC(C)c1ccc(-c2nc3ccccc3s2)cc1,99.6*,97.6*,1.2,97.6*,83.5*,-7.2,97.6*,94.1*,97.6*,99.5*,101.5*,97.4*,96.8*
Cc1oc(-c2ccc(Cl)cc2)cc1C(=O)O,94.2*,97.1*,-3.0,96.3*,20.4*,4.1,18.1*,4.2,98.7*,99.7*,102.2*,92.3*,90.8*
O=C(O)c1cccnc1Cl,-0.2,-10.6,1.7,7.7,-0.4,10.1,.,.,.,.,.,.,.
Cc1csc(NC(=O)c2cn3ccccc3n2)n1,84.8*,69.8*,-1.0,84.0*,54.5*,-5.0,70.2*,62.1*,65.1*,86.0*,96.8*,95.0*,16.3
COc1cccc(-c2nc3ccccc3s2)c1O,86.4*,53.8*,-77.4,76.9*,17.2*,-395.0,38.4*,32.0*,39.0,57.9*,96.5*,74.2*,5.3
N/C(=N\OC(=O)c1cnn(-c2ccccc2)c1C(F)(F)F)c1ccc(C(F)(F)F)cc1,4.0,-1.2,0.3,8.8,1.5,17.5,.,.,.,.,.,.,.
COc1ccc(C(=O)/C=C/Nc2ccc(NC(C)=O)cc2)cc1OC,5.3,-6.2,-27.2,-16.2,-0.7,-173.2,.,.,.,.,.,.,.
Cc1cc2ccccc2n1CCNC(=O)C1CC1,2.9,6.0,-32.3,-7.9,-2.6,-30.8,.,.,.,.,.,.,.
CC1CCN(c2ccc(-c3cccs3)nn2)CC1,96.1*,94.0*,0.5,98.8*,80.9*,-32.4,90.1*,84.4*,63.9*,96.5*,102.0*,94.5*,43.4
CCCC[C@@H]1CNC(=O)C(=O)N1CCCCC1CCCCC1,.,.,-1.1,.,.,9.2,.,.,.,.,.,.,.
CC1CCN(c2nc(-c3cccnc3)nc3scc(-c4ccccc4)c23)CC1,0.9,4.5,-9.1,-2.3,0.0,-412.0,.,.,.,.,.,.,.
NNC(=O)c1cccc(COc2ccc3c(c2)CCC3)c1,17.3,44.3,1.5,69.1*,35.7*,15.9,65.9*,56.3*,68.0*,60.9*,87.9*,45.0,86.2*
CCCc1ccc(-c2cc(C(=O)NN3CCOCC3)c3ccccc3n2)cc1,1.2,1.8,1.3,-1.9,-4.0,-5.7,.,.,.,.,.,.,.
SMILES,SENP7 block,SENP8 block-1,SENP1 inh,SENP6 inh,HSP90 inh,SENP8 block-2,HSP90 inh confirm,FLuc counter,SENP8 confirm,SENP6 conf,SENP7 confirm,Casp3 select,SENP luc ctr
CC(C)(C)OC(=O)N1CCC[C@H]1C(=O)N/N=C/c1ccc2nccnc2c1,1.1,-5.3,1.2,-16.0,0.4,-16.3,.,.,.,.,.,.,.
CSc1ccc(/C=C/C(=O)Nc2ccccc2)cc1,100.7*,95.3*,-1.6,85.1*,22.7*,-88.3,70.8*,67.4*,69.2*,98.3*,102.1*,97.3*,6.7
CC1(C(=O)Nc2ccc3c(c2)OCCO3)CCN1C(=O)c1ccco1 (stereo not given),.,.,-0.8,.,.,2.5,.,.,.,.,.,.,.
CC12CCC3c4ccc(O)c([N+](=O)[O-])c4CCC3C1CCC2=O (stereo not given),.,.,-2.5,.,.,22.9,.,.,.,.,.,.,.
COc1ccc(OCCNC(=O)c2ccc3nc(C)c(N(C)Cc4ccc(NC(C)=O)cc4)n3c2)cc1,.,.,-4.1,.,.,6.6,.,.,.,.,.,.,.
CC1CCN(c2ccccc2NC(=O)c2ccc([N+](=O)[O-])o2)CC1,-13.8,-8.3,1.0,0.3,-2.0,14.8,.,.,.,.,.,.,.
Cc1cc2nc(-c3cccnc3SCC(=O)NCc3ccco3)[nH]c2cc1C,88.1*,74.5*,-20.1,83.8*,17.9*,-289.5,23.5*,7.4,90.7*,89.5*,97.8*,90.3*,85.7*
O=C(CSc1nnc(-c2ccco2)c(-c2ccco2)n1)c1ccccc1,-5.4,-6.4,-1.7,-4.1,1.4,4.6,.,.,.,.,.,.,.
COc1ccc(CNC(=O)CN2CCC(NC(=O)c3ccccc3C)CC2)cc1,-1.2,1.5,-0.7,-7.1,-1.1,4.8,.,.,.,.,.,.,.
